Data taken from ChEMBL document CHEMBL1149790, “Synthesis of some novel thiourea derivatives obtained from 5-[(4-aminophenoxy)methyl]-4-alkyl/aryl-2,4-dihydro-3H-1,2,4-triazole-3-thiones and evaluation as antiviral/anti-HIV and anti-tuberculosis agents” (Eur J Med Chem, 2008).
In brackets after ≈: the same amount, converted by molar mass.

How the values were obtained:
[1] = Cytotoxicity against human E6SM cells; type: cell-based; conditions: E6SM cells
How it was run: (§1)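 Uninfected cell cultures exposed to test compounds alongside antiviral assays; minimum cytotoxic concentration (MCC) = concentration causing a microscopically detectable alteration of cell morphology.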

[2] = Cytotoxicity against human HEL cells assessed as alteration of cell morphology; type: cell-based; how it was run: as §1
Human alphaherpesvirus 1 [3] = test: Antiviral activity against HSV1 KOS in human E6SM cells assessed as reduction of virus-induced cytopathogenicity; type: functional; conditions: Human alphaherpesvirus 1, KOS
How it was run: (§2)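 Confluent cell monolayers (E6SM, HEL, HeLa or Vero, per line) inoculated with 100 CCID50 virus; 1 h adsorption, residual virus removed, then incubated with compound at 400, 200, 100 … µg/ml. Cytopathicity scored once complete in untreated virus controls; MIC = concentration inhibiting virus-induced cytopathicity.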

Human alphaherpesvirus 1 [4] = test: Antiviral activity against HSV1 KOS in human HEL cells assessed as reduction of virus-induced cytopathogenicity; type: functional; conditions: Human alphaherpesvirus 1, KOS; how it was run: as §2
Human alphaherpesvirus 2 [5] = test: Antiviral activity against HSV2 G in human E6SM cells assessed as reduction of virus-induced cytopathogenicity; type: functional; conditions: Human alphaherpesvirus 2, G; how it was run: as §2
Human alphaherpesvirus 2 [6] = test: Antiviral activity against HSV2 G in human HEL cells assessed as reduction of virus-induced cytopathogenicity; type: functional; conditions: Human alphaherpesvirus 2, G; how it was run: as §2
[7] = test system: Vesicular stomatitis virus; test: Antiviral activity against in Vesicular stomatitis virus in human E6SM cells assessed as reduction of virus-induced cytopathogenicity; type: functional; how it was run: as §2
[8] = test system: Vesicular stomatitis virus; test: Antiviral activity against in Vesicular stomatitis virus in human HEL cells assessed as reduction of virus-induced cytopathogenicity; type: functional; how it was run: as §2
Human alphaherpesvirus 1 [9] = test: Antiviral activity against thymidine kinase deficient and acyclovir resistant HSV1 KOS in human E6SM cells assessed as reduction of virus-induced cytopathogenicity; type: functional; conditions: Human alphaherpesvirus 1, KOS; how it was run: as §2
Human alphaherpesvirus 1 [10] = test: Antiviral activity against thymidine kinase deficient and acyclovir resistant HSV1 KOS in human HEL cells assessed as reduction of virus-induced cytopathogenicity; type: functional; conditions: Human alphaherpesvirus 1, KOS; how it was run: as §2
[11] = Cytotoxicity against human HEL cells assessed as reduction of cell growth; type: cell-based
How it was run: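 HEL cells; CC50 = compound concentration reducing cell growth by 50%.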

Human betaherpesvirus 5 [12] = test: Antiviral activity against human cytomegalovirus AD169 infected HEL cells assessed as reduction in virus plaque formation; type: functional, organism-based; conditions: Human betaherpesvirus 5, AD169, HEL
Human betaherpesvirus 5 [13] = test: Antiviral activity against human cytomegalovirus Davis infected HEL cells assessed as reduction in virus plaque formation; type: functional, organism-based; conditions: Human betaherpesvirus 5, Davis
[14] = Cytotoxicity against human HeLa cells; type: cell-based; how it was run: as §1
[15] = test system: Vesicular stomatitis virus; test: Antiviral activity against vesicular stomatitis virus in human HeLa cells assessed as inhibition of virus-induced cytopathogenicity; type: functional; how it was run: as §2
Coxsackievirus B4 [16] = test: Antiviral activity against Coxsackie virus B4 in human HeLa cells assessed as inhibition of virus-induced cytopathogenicity; type: functional; conditions: Enterovirus B; how it was run: as §2
[17] = test system: Respiratory syncytial virus; test: Antiviral activity against respiratory syncytial virus in human HeLa cells assessed as inhibition of virus-induced cytopathogenicity; type: functional; how it was run: as §2
Vero = test: Cytotoxicity against african green monkey Vero cells; type: cell-based; conditions: chlorocebus sabaeus; how it was run: as §1
Coxsackievirus B4 [18] = test: Antiviral activity against Coxsackie virus B4 in african green monkey Vero cells assessed as reduction of virus-induced cytopathogenicity; type: functional; conditions: Enterovirus B; how it was run: as §2
Punta Toro virus = test: Antiviral activity against Punta Toro virus in african green monkey Vero cells assessed as reduction of virus-induced cytopathogenicity; type: functional; how it was run: as §2
Human alphaherpesvirus 3 [19] = test: Antiviral activity against TK+ VZV OKA infected HEL cells assessed as reduction in virus plaque formation; type: functional, organism-based; conditions: Human alphaherpesvirus 3, OKA
Human alphaherpesvirus 3 [20] = test: Antiviral activity against TK- VZV 07/1 infected HEL cells assessed as reduction in virus plaque formation; type: functional, organism-based; conditions: Human alphaherpesvirus 3, 07/1, HEL
Human respirovirus 3 = test: Antiviral activity against Parainfluenza 3 virus in african green monkey Vero cells assessed as reduction of virus-induced cytopathogenicity; type: functional; how it was run: as §2
[21] = test system: Mammalian orthoreovirus 1; test: Antiviral activity against Reo virus 1 in african green monkey Vero cells assessed as reduction of virus-induced cytopathogenicity; type: functional; how it was run: as §2
Sindbis virus = test: Antiviral activity against Sindbis virus in african green monkey Vero cells assessed as reduction of virus-induced cytopathogenicity; type: functional; how it was run: as §2
[22] = test system: Human immunodeficiency virus 1; test: Antiviral activity against HIV1 3B in human MT4 cells assessed as protection against virus-induced cytopathogenicity by MTT assay; type: functional, organism-based; parameters: Activity: concentration or dose not given beside the values
How it was run: (§3)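 MT-4 cells at 6 × 10⁵ cells/ml infected with HIV-1 IIIB or HIV-2 ROD at 100–300 CCID50; compounds in serial five-fold dilutions, triplicate mock- and virus-infected wells. MTT viability read at 540 and 690 nm after 5 days, median OD of three wells; EC50 = 50% protection from viral cytopathic effect.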

[23] = test system: Human immunodeficiency virus 2; test: Antiviral activity against HIV2 ROD in human MT4 cells assessed as protection against virus-induced cytopathogenicity by MTT assay; type: functional, organism-based; parameters: Activity: concentration or dose not given beside the values; how it was run: as §3
[24] = Cytotoxicity against human MT4 cells by MTT assay; type: cell-based
How it was run: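 Mock-infected MT-4 cells (6 × 10⁵ cells/ml) with serial five-fold compound dilutions in triplicate; MTT reduction read at 540 and 690 nm after 5 days, median OD of three wells; CC50 = concentration reducing OD540 of mock-infected control by 50%.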

Row | SMILES | MCC [1] [µg/mL] | MCC [2] [µg/mL] | MIC (Human alphaherpesvirus 1 [3]) [µg/mL] | MIC (Human alphaherpesvirus 1 [4]) [µg/mL] | MIC (Human alphaherpesvirus 2 [5]) [µg/mL] | MIC (Human alphaherpesvirus 2 [6]) [µg/mL] | MIC [7] [µg/mL] | MIC [8] [µg/mL] | MIC (Human alphaherpesvirus 1 [9]) [µg/mL] | MIC (Human alphaherpesvirus 1 [10]) [µg/mL] | CC50 [11] [µg/mL] | MCC [14] [µg/mL] | MIC [15] [µg/mL] | MIC (Coxsackievirus B4 [16]) [µg/mL] | MIC [17] [µg/mL] | Activity (Vero) [µg/mL] | MIC (Coxsackievirus B4 [18]) [µg/mL] | MIC (Punta Toro virus) [µg/mL] | MIC (Human respirovirus 3) [µg/mL] | MIC [21] [µg/mL] | other results
1 | Nc1nc2c(ncn2COCCO)c(=O)[nH]1 [ACYCLOVIR] | > 400 | > 400 | 0.384 (≈ 1.71 µM) | 0.384 (≈ 1.71 µM) | 0.384 (≈ 1.71 µM) | 0.384 (≈ 1.71 µM) | > 400 | > 400 | 48 (≈ 213 µM) | 48 (≈ 213 µM) | 200 (≈ 888 µM) | – | – | – | – | – | – | – | – | – | –
2 | Nc1ccn(C[C@@H](CO)OCP(=O)(O)O)c(=O)n1.O.O [CIDOFOVIR] | – | > 400 | – | – | – | – | – | – | – | – | ≥ 18 | – | – | – | – | – | – | – | – | – | EC50 (Human betaherpesvirus 5 [12]): 0.075 µg/mL; EC50 (Human betaherpesvirus 5 [13]): 0.64 µg/mL
3 | O=c1[nH]c(=O)n([C@H]2C[C@H](O)[C@@H](CO)O2)cc1/C=C/Br [BRIVUDINE] | > 400 | > 400 | 0.0768 (≈ 0.231 µM) | 0.0768 (≈ 0.231 µM) | 80 (≈ 240 µM) | 80 (≈ 240 µM) | > 400 | > 400 | > 400 | > 400 | – | ≥ 400 | > 400 | > 400 | > 400 | > 400 | > 400 | > 400 | > 400 | > 400 | EC50 (Human alphaherpesvirus 3 [19]): 0.02 µg/mL (≈ 0.06 µM); EC50 (Human alphaherpesvirus 3 [20]): 25 µg/mL (≈ 75 µM); MIC (Sindbis virus): > 400 µg/mL
4 | C=CCn1c(-c2ccc(NC(=S)Nc3ccccc3)cc2)n[nH]c1=S | 80 | 80 | > 16 | > 16 | > 16 | > 16 | > 16 | > 16 | > 16 | > 16 | – | 400 | > 80 | > 80 | > 80 | 80 | > 16 | > 16 | > 16 | > 16 | Activity [22]: 30.5%; IC50 ([22]; Human immunodeficiency virus 1, 3B, MT4): > 19.4 µg/mL; Activity [23]: 0%; IC50 ([23]; Human immunodeficiency virus 2, ROD, MT4): > 19.4 µg/mL; CC50 [24]: 19.4 µg/mL (≈ 52.8 µM); MIC (Sindbis virus): > 16 µg/mL
